Measurements as given in ChEMBL document CHEMBL3734652, “Pyrrolo[3,4-c]pyridine-1,3(2H)-diones: A Novel Antimycobacterial Class Targeting Mycobacterial Respiration” (J Med Chem, 2015).
≈ marks a conversion by molar mass, not a printed value.

How the values were obtained:
[1] = Metabolic stability in mouse liver microsomes assessed as residual compound at 0.1 uM after 30 mins by LC-MS/MS method in presence or absence of NADPH; type: ADME; settings: read-out: Stability
[2] = tested on: Mycobacterium tuberculosis; test: Antimicrobial activity against Mycobacterium tuberculosis H37RvMA under GAST/Fe medium assessed as growth inhibition after 14 days by alamar blue assay; type: functional; settings: 336 h
Summary of the method: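 Broth microdilution in GAST/Fe medium against fully virulent Mtb H37RvMa or its derived strains (cytochrome bd oxidase deletion ΔcydKO; qcrB Ala317Thr point mutant). Plates were incubated 14 days, growth was read by Alamar Blue, and MIC90 was taken as the potency value.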

[3] = Metabolic stability in rat liver microsomes assessed as residual compound at 0.1 uM after 30 mins by LC-MS/MS method in presence or absence of NADPH; type: ADME; settings: read-out: Stability
Plasma [4] = test: Drug metabolism in C57/BL6 mouse plasma assessed as formation of 7-Amino-2-benzyl-4-methyl-1,3-dioxo-2,3-dihydro-1H-pyrrolo-[3,4-c]pyridine-6-carboxylic Acid by LC-MS analysis; type: ADME, cell-free
Liver [5] = test: Drug metabolism in BALB/c mouse liver microsomes assessed as formation of 7-Amino-2-benzyl-4-methyl-1,3-dioxo-2,3-dihydro-1H-pyrrolo-[3,4-c]pyridine-6-carboxylic Acid at 10 uM after 1 hr by LC-MS analysis; type: ADME
Plasma [6] = test: Drug metabolism in C57/BL6 mouse plasma assessed as formation of 7-Amino-2-benzyl-4-methyl-1,3-dioxo-2,3-dihydro-1H-pyrrolo-[3,4-c]pyridine-6-carboxamide by LC-MS analysis; type: ADME, cell-free
Liver [7] = test: Drug metabolism in BALB/c mouse liver microsomes assessed as formation of 7-Amino-2-benzyl-N-cyano-4-methyl-1,3-dioxo-2,3-dihydro-1Hpyrrolo[3,4-c]pyridine-6-carboxamide at 10 uM after 1 hr by LC-MS analysis; type: ADME
Liver [8] = test: Drug metabolism in BALB/c mouse liver microsomes assessed as formation of 7-Amino-2-benzyl-4-methyl-1,3-dioxo-2,3-dihydro-1H-pyrrolo-[3,4-c]pyridine-6-carboxamide at 10 uM after 1 hr by LC-MS analysis; type: ADME
[9] = Metabolic stability in human liver microsomes assessed as residual compound at 0.1 uM after 30 mins by LC-MS/MS method in presence or absence of NADPH; type: ADME; settings: read-out: Stability
Vero = test: Cytotoxicity against African green monkey Vero cells assessed as cell viability by MTT assay; type: cell-based; settings: Chlorocebus sabaeus
Summary of the method: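 VERO kidney epithelial cells from African green monkey were exposed to compounds at concentrations up to 100 μM, and IC₅₀ was reported.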

[10] = Kinetic solubility in FaSSIF at pH 6.5 after 2 hours at 25 degC by shake flask method; type: physicochemical; settings: read-out: Kinetic_solubility
Plasma [11] = test: Drug metabolism in C57/BL6 mouse plasma assessed as formation of 7-Amino-2-benzyl-N-cyano-4-methyl-1,3-dioxo-2,3-dihydro-1Hpyrrolo[3,4-c]pyridine-6-carboxamide by LC-MS analysis; type: ADME, cell-free
[12] = Total clearance in anesthetized C57/BL6 mouse at 5 mg/kg, iv co-administered with amino-benzotriazole by LC-MS method; type: ADME, organism-based; settings: in vivo
Summary of the method: (§1)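 C57/BL6 mice were given a single dose of 5 mg/kg iv or 20 mg/kg po. Each dose was tested alone and co-dosed with aminobenzotriazole, a nonspecific cytochrome P450 inhibitor. Plasma exposure was followed, and each parameter is the mean of three animals.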

[13] = Tmax in C57/BL6 mouse at 20 mg/kg, po by LC-MS method; type: ADME, organism-based; settings: in vivo; summary of the method: as §1
[14] = Tmax in anesthetized C57/BL6 mouse at 5 mg/kg, iv co-administered with amino-benzotriazole by LC-MS method; type: ADME, organism-based; settings: in vivo; summary of the method: as §1
[15] = AUC (0 to infinity) in anesthetized C57/BL6 mouse at 5 mg/kg, iv co-administered with amino-benzotriazole by LC-MS method; type: ADME, organism-based; set-up: dose 5 mg/kg, route intravenous, time infinity; settings: in vivo; summary of the method: as §1
[16] = Cmax in anesthetized C57/BL6 mouse at 5 mg/kg, iv by LC-MS method; type: ADME, organism-based; set-up: dose 5 mg/kg, route intravenous; settings: in vivo; summary of the method: as §1
[17] = Apparent half-life in anesthetized C57/BL6 mouse at 5 mg/kg, iv by LC-MS method; type: ADME, organism-based; settings: in vivo, read-out: t1/2(app) (converted); summary of the method: as §1
[18] = AUC (0 to infinity) in anesthetized C57/BL6 mouse at 5 mg/kg, iv by LC-MS method; type: ADME, organism-based; set-up: dose 5 mg/kg, route intravenous, time infinity; settings: in vivo; summary of the method: as §1
Mus musculus = test: Ratio of AUC (0 to infinity) in C57/BL6 mouse at 20 mg/kg, po co-administered with amino-benzotriazole to AUC (0 to infinity) in C57/BL6 mouse at 20 mg/kg, po without co-administration of amino-benzotriazole; type: ADME, organism-based; settings: in vivo
[19] = Tmax in anesthetized C57/BL6 mouse at 5 mg/kg, iv by LC-MS method; type: ADME, organism-based; settings: in vivo; summary of the method: as §1
[20] = Cmax in anesthetized C57/BL6 mouse at 5 mg/kg, iv co-administered with amino-benzotriazole by LC-MS method; type: ADME, organism-based; set-up: dose 5 mg/kg, route intravenous; settings: in vivo; summary of the method: as §1
Liver microsome [21] = test: Intrinsic clearance in rat liver microsomes assessed per mg of protein at 0.1 uM by LC-MS/MS method in presence or absence of NADPH; type: ADME
[22] = Apparent half-life in C57/BL6 mouse at 20 mg/kg, po co-administered with amino-benzotriazole by LC-MS method; type: ADME, organism-based; settings: in vivo, read-out: t1/2(app) (converted); summary of the method: as §1
[23] = tested on: Mycobacterium tuberculosis; test: Antimicrobial activity against clinical isolates of Mycobacterium tuberculosis SAWC 3906 Atyp-beijing under 7H9 medium assessed as growth inhibition after 14 days by alamar blue assay; type: functional; settings: 336 h
[24] = tested on: Mycobacterium tuberculosis; test: Antimicrobial activity against GFP expressing recombinant Mycobacterium tuberculosis H37RvMA under GAST/Fe medium assessed as growth inhibition after 14 days by broth microdilution method; type: functional; settings: 336 h
[25] = Half life in human plasma at 0.1 uM by LC-MS/MS method; type: ADME, cell-free
[26] = Oral bioavailability in C57/BL6 mouse at 20 mg/kg co-administered with amino-benzotriazole by LC-MS method; type: ADME, organism-based; settings: in vivo; summary of the method: as §1
[27] = Octanol-phosphate buffer partition coefficient, log D of the compound at 100 uM at pH 7.4 after 3 hrs by shake flask method; type: physicochemical
[28] = Cmax in C57/BL6 mouse at 20 mg/kg, po by LC-MS method; type: ADME, organism-based; set-up: dose 20 mg/kg, route oral; settings: in vivo; summary of the method: as §1
[29] = Cmax in C57/BL6 mouse at 20 mg/kg, po co-administered with amino-benzotriazole by LC-MS method; type: ADME, organism-based; set-up: dose 20 mg/kg, route oral; settings: in vivo; summary of the method: as §1
[30] = AUC (0 to infinity) in C57/BL6 mouse at 20 mg/kg, po by LC-MS method; type: ADME, organism-based; set-up: dose 20 mg/kg, route oral, time infinity; settings: in vivo; summary of the method: as §1
[31] = Plasma protein binding in human at 5 uM preincubated for 1 hr by LC-MS/MS method; type: ADME, cell-free; settings: read-out: PPB (converted)
[32] = Intrinsic clearance in mouse liver microsomes assessed per mg of protein at 0.1 uM by LC-MS/MS method in presence or absence of NADPH; type: ADME
[33] = tested on: Mycobacterium tuberculosis; test: Antimicrobial activity against clinical isolates of Mycobacterium tuberculosis SAWC 3933 LCC under 7H9 medium assessed as growth inhibition after 14 days by alamar blue assay; type: functional; settings: 336 h
[34] = Metabolic stability in human liver S9 fractions assessed as residual compound at 0.1 uM after 40 mins by LC-MS/MS method in presence or absence of NADPH; type: ADME; settings: read-out: Stability
[35] = Total clearance in anesthetized C57/BL6 mouse at 5 mg/kg, iv by LC-MS method; type: ADME, organism-based; settings: in vivo; summary of the method: as §1
[36] = Volume of distribution in anesthetized C57/BL6 mouse at 5 mg/kg, iv by LC-MS method; type: ADME, organism-based; settings: in vivo; summary of the method: as §1
[37] = Ratio of Cmax in C57/BL6 mouse at 20 mg/kg, po co-administered with amino-benzotriazole to MIC90 for Mycobacterium tuberculosis H37RvMA in GAST/Fe medium
[38] = Oral bioavailability in C57/BL6 mouse at 20 mg/kg by LC-MS method; type: ADME, organism-based; settings: in vivo; summary of the method: as §1
[39] = tested on: Mycobacterium tuberculosis; test: Antimicrobial activity against clinical isolates of Mycobacterium tuberculosis SAWC 3385 Cas1/Delhi under 7H9 medium assessed as growth inhibition after 14 days by alamar blue assay; type: functional; settings: 336 h
[40] = Volume of distribution in anesthetized C57/BL6 mouse at 5 mg/kg, iv co-administered with amino-benzotriazole by LC-MS method; type: ADME, organism-based; settings: in vivo; summary of the method: as §1
[41] = tested on: Mycobacterium tuberculosis; test: Antimicrobial activity against clinical isolates of Mycobacterium tuberculosis SAWC 2371 Haarlem under 7H9 medium assessed as growth inhibition after 14 days by alamar blue assay; type: functional; settings: 336 h
[42] = AUC (0 to infinity) in C57/BL6 mouse at 20 mg/kg, po co-administered with amino-benzotriazole by LC-MS method; type: ADME, organism-based; set-up: dose 20 mg/kg, route oral, time infinity; settings: in vivo; summary of the method: as §1
[43] = Apparent half-life in C57/BL6 mouse at 20 mg/kg, po by LC-MS method; type: ADME, organism-based; settings: in vivo, read-out: t1/2(app) (converted); summary of the method: as §1
[44] = Tmax in C57/BL6 mouse at 20 mg/kg, po co-administered with amino-benzotriazole by LC-MS method; type: ADME, organism-based; settings: in vivo; summary of the method: as §1
Liver microsome [45] = test: Intrinsic clearance in human liver microsomes assessed per mg of protein at 0.1 uM by LC-MS/MS method in presence or absence of NADPH; type: ADME
[46] = tested on: Mycobacterium tuberculosis; test: Antimicrobial activity against GFP expressing recombinant Mycobacterium tuberculosis H37RvMA under 7H9 medium assessed as growth inhibition after 14 days by broth microdilution method; type: functional; settings: 336 h
[47] = Apparent half-life in anesthetized C57/BL6 mouse at 5 mg/kg, iv co-administered with amino-benzotriazole by LC-MS method; type: ADME, organism-based; settings: in vivo, read-out: t1/2(app) (converted); summary of the method: as §1

Cc1noc(-c2nc(C)c3c(c2N)C(=O)N(Cc2ccccc2)C3=O)n1
remaining at 0.5 h, 0.1 µM [1]: 98%
MIC90 [2]: 0.625 µM (≈ 0.218 µg/mL)
remaining at 0.5 h, 0.1 µM [3]: 100%
Drug metabolism (Plasma [4]): metabolite_detected
Drug metabolism (Liver [5]): metabolite_detected
Drug metabolism (Plasma [6]): metabolite_detected
Drug metabolism (Liver [7]): metabolite_detected
Drug metabolism (Liver [8]): metabolite_detected
remaining at 0.5 h, 0.1 µM [9]: 57%
IC50 (Vero): > 100 µM
solubility kinetic at 2 h [10]: < 5 µM
Drug metabolism (Plasma [11]): metabolite_detected

Cc1noc(-c2nc(C)c3c(c2N)C(=O)N(Cc2cccc(Cl)c2)C3=O)n1
clearance [12]: 94.5 mL/min/kg
Tmax [13]: 1 h
Tmax [14]: 0.17 h
AUC(0-inf) [15]: 2.65 µM·h
Cmax [16]: 622 nM
half-life [17]: 7.01 h
AUC(0-inf) [18]: 1.27 µM·h
Ratio AUC (Mus musculus): 10
Tmax [19]: 0.17 h
Cmax [20]: 1530 nM
MIC90 [2]: < 0.156 µM
CLint (Liver microsome [21]): < 11.6 µL/min/mg
half-life [22]: 3.39 h
MIC90 [23]: 0.15 µM (≈ 0.0576 µg/mL)
MIC90 [24]: 0.065 µM
half-life at 0.1 µM [25]: 1.03 h
bioavailability [26]: 26%
logD at 3 h, 100 µM [27]: 3.34
Cmax [28]: 33 nM
Cmax [29]: 167 nM
AUC(0-inf) [30]: 0.133 µM·h
fraction unbound at 1 h, 5 µM [31]: 0.033
CLint [32]: < 11.6 µL/min/mg
MIC90 [33]: 0.15 µM (≈ 0.0576 µg/mL)
remaining at 40 min, 0.1 µM [34]: 97%
clearance [35]: 171 mL/min/kg
IC50 (Vero): > 100 µM
Vd [36]: 104 L/kg
Ratio [37]: 2
bioavailability [38]: 2%
solubility kinetic at 2 h [10]: 72 µM (≈ 27.6 µg/mL)
MIC90 [39]: 0.6 µM (≈ 0.23 µg/mL)
Vd [40]: 53.1 L/kg
MIC90 [41]: 0.6 µM (≈ 0.23 µg/mL)
AUC(0-inf) [42]: 1.33 µM·h
half-life [43]: 2.19 h
Tmax [44]: 0.5 h
CLint (Liver microsome [45]): < 11.6 µL/min/mg
MIC90 [46]: > 20 µM
half-life [47]: 7.31 h
